Measurements reported in ChEMBL document CHEMBL2385016, “Inhibition of VEGF expression in cancer cells and endothelial cell differentiation by synthetic stilbene derivatives” (Bioorg Med Chem, 2013).
Converted amounts (≈) assume the structure as drawn. The source made the active and inactive calls. The rule behind the calls is not given here.

Experiments:
HT-29 [1] = experiment: Antiproliferative activity against human HT-29 cells after 3 days by MTT assay; assay type: functional, cell-based; conditions: HT-29, 72 h
Outline: (§1)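 MTT dye reduction. 3×10^3 BAE cells (collagenase-isolated) or 5×10^3 HT-29 cells per well in DMEM with 10% FBS, exposed to serial dilutions for 3 days at 37 °C, 5% CO2. MTT (5 mg/ml in PBS) added for 4 h, formazan dissolved in 0.04 N HCl/2-propanol, absorbance at 550 nm. Triplicate; IC50 is the concentration giving 50% survival. Compounds from 10 mg/mL DMSO stocks.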

[2] = Antiangiogenic activity against BAEC assessed as inhibition of tube formation after 7 hrs by matrigel assay; assay type: functional; conditions: Bos taurus
Outline: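 Wells coated with Matrigel (about 10.5 mg/mL), polymerized at least 30 min at 37 °C. 5×10^4 BAE cells seeded in DMEM with a range of compound concentrations. Incubated 7 h at 37 °C, 5% CO2, then viewed and photographed at 200×. Two observers scored tube formation. Value is the minimal concentration inhibiting differentiation.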

[3] = Antiproliferative activity against BAEC after 3 days by MTT assay; assay type: functional; conditions: Bos taurus, 72 h; outline: as §1
HT-29 [4] = experiment: Inhibition of VEGF protein production in human HT-29 cells at 10 ug/mL after 72 hrs by ELISA relative to control; values are per cent of control; conditions: HT-29, 72 h
HT-29 [5] = experiment: Inhibition of VEGF mRNA expression in human HT-29 cells at 10 ug/mL after 48 hrs by RT-PCR analysis relative to control; values are per cent of control; conditions: HT-29, 48 h
HT-29 [6] = experiment: Inhibition of VEGF protein production in human HT-29 cells at 20 ug/mL after 72 hrs by ELISA relative to control; values are per cent of control; conditions: HT-29, 72 h
HT-29 [7] = experiment: Inhibition of VEGF mRNA expression in human HT-29 cells at 20 ug/mL after 48 hrs by RT-PCR analysis relative to control; values are per cent of control; conditions: HT-29, 48 h
HT-29 [8] = experiment: Inhibition of VEGF protein production in human HT-29 cells at 10 ug/mL after 72 hrs by ELISA relative to control; assay type: functional
Outline: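 HT-29 cells at 70–80% confluence were serum-starved 24 h, then treated 72 h with compound in DMSO. VEGF secreted into culture supernatants was measured by human VEGF ELISA kit in ng/mL and compared with untreated and DMSO controls. At least three measurements per condition; mean ± SEM; one-sample t-tests.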

COc1ccc(/C=C/c2ccccc2)cc1
IC50 (HT-29 [1]): 26 µM
MIC [2]: 475 µM (≈ 99.9 µg/mL)
IC50 [3]: 418 µM

C=CCOc1ccc(/C=C/c2ccccc2)cc1
IC50 (HT-29 [1]): 23 µM
MIC [2]: 106 µM (≈ 25 µg/mL)
IC50 [3]: > 400 µM

C=CCOc1ccccc1/C=C/c1ccccc1
IC50 (HT-29 [1]): 55 µM
MIC [2]: 53 µM (≈ 12.5 µg/mL)
IC50 [3]: 313 µM
level, % of control at 10 µg/mL (HT-29 [4]): 41%
level, % of control at 10 µg/mL (HT-29 [5]): 50%

Oc1ccccc1/C=C/c1ccccc1
IC50 (HT-29 [1]): 112 µM
MIC [2]: 32 µM (≈ 6.28 µg/mL)
IC50 [3]: 107 µM
level, % of control at 10 µg/mL (HT-29 [4]): 41%
level, % of control at 10 µg/mL (HT-29 [5]): 91%

Oc1cccc(/C=C/c2ccccc2)c1 [(E)-3-STILBENOL]
IC50 (HT-29 [1]): 127 µM
MIC [2]: 32 µM (≈ 6.28 µg/mL)
IC50 [3]: 91.7 µM

Oc1ccc(/C=C/c2cc(O)cc(O)c2)cc1 [RESVERATROL]
IC50 (HT-29 [1]): 110 µM
MIC [2]: 54.8 µM (≈ 12.5 µg/mL)
IC50 [3]: 48 µM
level, % of control at 20 µg/mL (HT-29 [6]): 65%
level, % of control at 20 µg/mL (HT-29 [7]): 86%

Oc1ccc(/C=C/c2ccccc2)cc1 [(E)-4-STYRYLPHENOL]
IC50 (HT-29 [1]): 34.6 µM
MIC [2]: 32 µM (≈ 6.28 µg/mL)
IC50 [3]: 33.6 µM

COc1ccccc1/C=C/c1ccccc1
inhibition (HT-29 [8]): Active
IC50 (HT-29 [1]): 42.8 µM
MIC [2]: 59.5 µM (≈ 12.5 µg/mL)
IC50 [3]: 152 µM
level, % of control at 10 µg/mL (HT-29 [5]): 70%
